Activity calls are given as the source filed them. No cut-off for these calls is given here.
How the values were obtained:
[1] = Inhibition of Plasmodium falciparum 20S proteasome beta 5 subunit chymotrypsin-like activity using fluorogenic peptide Ac-WLA-AMC as substrate in presence of PA28alpha incubated for 1 to 2 hrs by fluorescence microplate reader assay
[2] = molecular target: T1, Proteasome Macropain subunit MB1 (Homo sapiens, UniProt P28074); assay: Inhibition of human 20S constitutive proteasome beta 5 subunit chymotrypsin-like activity using fluorogenic peptide Ac-WLA-AMC as substrate in presence of PA28alpha incubated for 1 to 2 hrs by fluorescence microplate reader assay
T1 sequence (P28074 whole entry): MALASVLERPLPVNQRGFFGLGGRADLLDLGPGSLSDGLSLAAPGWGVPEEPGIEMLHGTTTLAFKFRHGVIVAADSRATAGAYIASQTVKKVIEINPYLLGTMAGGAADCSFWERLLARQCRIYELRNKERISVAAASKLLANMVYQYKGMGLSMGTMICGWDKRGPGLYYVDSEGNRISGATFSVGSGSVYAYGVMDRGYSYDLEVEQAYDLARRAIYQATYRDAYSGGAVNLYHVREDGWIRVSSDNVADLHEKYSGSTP

[3] = test system: Plasmodium falciparum; assay: Antiplasmodial activity against sorbitol synchronized ring stage Plasmodium falciparum 3D7 assessed as reduction in parasitemia incubated for 72 hrs by Syto-61 staining dye based flow cytometry analysis; type: functional; details: read-out: LD50 (the source's name)
Summary of the method: (§1)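 Sorbitol-treated ring-stage parasites in O+ human erythrocytes were incubated with compound for 72 h, and viability was read in the second cycle. Read-out was Syto-61 (2 µM) flow cytometry of parasitemia, normalized to untreated and 2 µM DHA-killed controls. Mean ± SEM of three independent experiments.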

[4] = molecular target: T2, Proteasome subunit beta type-7 (Homo sapiens, UniProt Q99436); assay: Inhibition of human 20S constitutive proteasome beta 2 subunit trypsin-like activity using fluorogenic peptide Ac-WLR-AMC as substrate in presence of PA28alpha incubated for 1 to 2 hrs by fluorescence microplate reader assay
T2 sequence (Q99436 whole entry): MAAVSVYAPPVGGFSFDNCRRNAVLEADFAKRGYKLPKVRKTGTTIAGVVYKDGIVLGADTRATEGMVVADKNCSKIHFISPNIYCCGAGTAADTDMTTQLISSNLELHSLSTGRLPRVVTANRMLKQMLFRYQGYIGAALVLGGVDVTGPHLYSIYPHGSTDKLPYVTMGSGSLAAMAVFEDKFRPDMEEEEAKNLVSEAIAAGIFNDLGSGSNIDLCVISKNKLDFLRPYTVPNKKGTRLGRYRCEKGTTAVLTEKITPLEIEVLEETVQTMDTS

[5] = molecular target: T3, Proteasome subunit beta type-6 (Homo sapiens, UniProt P28072); assay: Inhibition of human 20S constitutive proteasome beta 1 subunit caspase-like activity using fluorogenic peptide Ac-nLPnLD-AMC as substrate in presence of PA28alpha incubated for 1 to 2 hrs by fluorescence microplate reader assay
T3 sequence (P28072 whole entry): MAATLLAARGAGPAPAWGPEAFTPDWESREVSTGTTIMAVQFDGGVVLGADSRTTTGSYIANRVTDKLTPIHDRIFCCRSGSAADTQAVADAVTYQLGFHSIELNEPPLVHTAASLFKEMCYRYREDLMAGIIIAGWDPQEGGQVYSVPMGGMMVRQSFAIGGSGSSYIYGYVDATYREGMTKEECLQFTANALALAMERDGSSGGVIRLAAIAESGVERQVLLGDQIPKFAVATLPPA

[6] = molecular target: T4, Proteasome subunit beta type-9 (Homo sapiens, UniProt P28065); assay: Inhibition of human 20S immunoproteasome beta 1 subunit caspase-like activity using fluorogenic peptide Ac-nLPnLD-AMC as substrate in presence of PA28alpha incubated for 1 to 2 hrs by fluorescence microplate reader assay
T4 sequence (P28065 whole entry): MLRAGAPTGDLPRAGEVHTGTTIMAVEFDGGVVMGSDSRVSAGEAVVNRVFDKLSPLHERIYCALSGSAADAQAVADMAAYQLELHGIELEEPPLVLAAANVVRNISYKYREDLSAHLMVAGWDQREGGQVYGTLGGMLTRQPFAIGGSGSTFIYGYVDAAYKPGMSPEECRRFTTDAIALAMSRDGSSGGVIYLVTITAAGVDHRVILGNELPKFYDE

[7] = Inhibition of Plasmodium falciparum 20S proteasome beta 1 subunit caspase-like activity using fluorogenic peptide Ac-nLPnLD-AMC as substrate in presence of PA28alpha incubated for 1 to 2 hrs by fluorescence microplate reader assay
[8] = Selectivity index, ratio of LD50 for cytotoxicity against human HepG2 cells to LD50 for antiplasmodial activity against Plasmodium falciparum 3D7 sorbitol-treated ring stage; type: toxicity, cell-based; details: read-out: Selectivity Index
[9] = test system: Plasmodium falciparum; assay: Antiplasmodial activity against DHA-sensitive and sorbitol synchronized ring stage forms of Plasmodium falciparum Cam3.II^rev expressing K13 wild-type genotype assessed as reduction in parasitemia incubated for 3 hrs by pulse exposure based Syto-61 staining dye based flow cytometry analysis; type: functional; details: read-out: LD50 (the source's name)
Summary of the method: (§2)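 Tightly synchronized early-ring parasites (1-3 h post-invasion) exposed to compound for 3 h, then viability assessed in the next cycle. Cells stained with 2 µM Syto-61 and parasitemia read by flow cytometry, normalized to untreated and kill controls (2 µM DHA, 48-72 h). Mean ± SEM of three independent experiments.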

[10] = molecular target: T5, Proteasome subunit beta type-8 (Homo sapiens, UniProt P28062); assay: Inhibition of human 20S immunoproteasome beta 5 subunit chymotrypsin-like activity using fluorogenic peptide Ac-WLA-AMC as substrate in presence of PA28alpha incubated for 1 to 2 hrs by fluorescence microplate reader assay
T5 sequence (P28062 whole entry): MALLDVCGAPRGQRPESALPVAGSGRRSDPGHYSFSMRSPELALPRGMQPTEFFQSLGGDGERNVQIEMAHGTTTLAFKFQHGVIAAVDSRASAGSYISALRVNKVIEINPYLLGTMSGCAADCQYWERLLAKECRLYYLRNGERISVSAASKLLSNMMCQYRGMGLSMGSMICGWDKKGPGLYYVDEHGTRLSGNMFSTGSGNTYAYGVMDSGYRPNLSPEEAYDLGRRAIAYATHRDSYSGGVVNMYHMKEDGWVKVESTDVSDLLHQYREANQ

[11] = Inhibition of Plasmodium falciparum 20S proteasome beta 2 subunit trypsin-like activity using fluorogenic peptide Ac-WLR-AMC as substrate in presence of PA28alpha incubated for 1 to 2 hrs by fluorescence microplate reader assay
[12] = molecular target: T6, Proteasome subunit beta type-10 (Homo sapiens, UniProt P40306); assay: Inhibition of human 20S immunoproteasome beta 2 subunit trypsin-like activity using fluorogenic peptide Ac-WLR-AMC as substrate in presence of PA28alpha incubated for 1 to 2 hrs by fluorescence microplate reader assay
T6 sequence (P40306 whole entry): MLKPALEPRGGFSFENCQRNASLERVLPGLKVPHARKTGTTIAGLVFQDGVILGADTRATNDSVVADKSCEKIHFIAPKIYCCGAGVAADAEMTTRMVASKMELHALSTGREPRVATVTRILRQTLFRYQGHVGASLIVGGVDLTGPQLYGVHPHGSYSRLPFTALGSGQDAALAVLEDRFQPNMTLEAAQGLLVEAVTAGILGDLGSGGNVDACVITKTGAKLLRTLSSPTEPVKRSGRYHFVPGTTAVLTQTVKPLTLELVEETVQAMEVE

[13] = test system: Plasmodium falciparum 3D7; assay: Inhibition of 20S proteasome beta 5 subunit in bortezomib-resistant Plasmodium falciparum 3D7 assessed as inhibition of BMV037 probe labeling at 1 to 10 uM incubated for 1 hr by SDS-PAGE analysis; details: dose 1-10 µM
[14] = test system: Plasmodium falciparum; assay: Antiplasmodial activity against DHA-resistant and sorbitol synchronized ring stage forms of Plasmodium falciparum Cam3.II^R539T expressing K13 mutant assessed as reduction in parasitemia incubated for 3 hrs by pulse exposure based Syto-61 staining dye based flow cytometry analysis; type: functional; details: read-out: LD50 (the source's name); summary of the method: as §2
[15] = test system: Plasmodium falciparum; assay: Inhibition of Plasmodium falciparum 20S proteasome beta 1 subunit caspase-like activity using fluorogenic peptide Ac-nLPnLD-AMC as substrate in presence of PA28alpha at 0.8 uM measured over 5 hrs by fluorescence microplate reader assay
[16] = test system: Plasmodium falciparum; assay: Inhibition of Plasmodium falciparum 20S proteasome beta 2 subunit trypsin-like activity using fluorogenic peptide Ac-WLR-AMC as substrate in presence of PA28alpha at 0.8 uM measured over 5 hrs by fluorescence microplate reader assay
[17] = test system: Plasmodium falciparum; assay: Inhibition of Plasmodium falciparum 20S proteasome beta 5 subunit chymotrypsin-like activity using fluorogenic peptide Ac-WLA-AMC as substrate in presence of PA28alpha at 0.8 uM measured over 5 hrs by fluorescence microplate reader assay
[18] = molecular target: T7, Proteasome component C5 (Homo sapiens) (UniProt P20618); assay: Inhibition of human 20S constitutive proteasome beta 1 subunit assessed as inhibition of BMV037 probe labeling at 1 to 10 uM incubated for 1 hr by SDS-PAGE analysis; details: dose 1-10 µM
T7 sequence (whole entry): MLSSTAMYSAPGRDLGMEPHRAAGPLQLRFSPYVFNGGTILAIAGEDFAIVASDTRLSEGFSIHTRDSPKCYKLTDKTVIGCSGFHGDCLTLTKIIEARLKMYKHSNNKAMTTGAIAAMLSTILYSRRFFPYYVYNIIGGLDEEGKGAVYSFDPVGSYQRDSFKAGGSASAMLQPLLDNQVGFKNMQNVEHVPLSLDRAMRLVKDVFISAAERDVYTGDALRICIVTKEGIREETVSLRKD
Summary of the method: (§3)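 Purified human constitutive 20S (20 nM) was treated with compound at 37°C for 1 h, then labelled with 10 µM BMV037 at 37°C for 2 h. Samples were run on 10% Bis-Tris gel with MOPS buffer, and active subunits were detected by Cy5 fluorescence scan.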

[19] = test system: Plasmodium falciparum; assay: Antiplasmodial activity against sorbitol synchronized ring stage bortezomib-resistant Plasmodium falciparum 3D7 clone B2a assessed as reduction in parasitemia incubated for 72 hrs by Syto-61 staining dye based flow cytometry analysis; type: functional; details: read-out: LD50 (the source's name); summary of the method: as §1
[20] = molecular target: T8, Proteasome subunit beta type-8 (Homo sapiens) (UniProt P28062); assay: Inhibition of human 20S immunoproteasome beta 5 subunit assessed as inhibition of BMV037 probe labeling at 1 to 10 uM incubated for 1 hr by SDS-PAGE analysis; details: dose 1-10 µM
T8 sequence (whole entry): T5 sequence (P28062 whole entry)
Summary of the method: (§4)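 Purified human immuno-20S (20 nM) was incubated with compound at 37°C for 1 h, then labelled with 10 µM BMV037 at 37°C for 2 h. Samples were run on 4-12% Bis-Tris gel with MES buffer, and active subunits were visualised by Cy5 fluorescence.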

[21] = test system: Plasmodium falciparum 3D7; assay: Inhibition of 20S proteasome beta 1 subunit from bortezomib resistant Plasmodium falciparum 3D7 trophozoite infected erythrocytes assessed as inhibition of BMV037 probe labeling at 1 to 10 uM incubated for 1 hr by SDS-PAGE analysis; details: dose 1-10 µM
[22] = test system: Plasmodium falciparum 3D7; assay: Inhibition of 20S proteasome beta 5 subunit from bortezomib resistant Plasmodium falciparum 3D7 trophozoite infected erythrocytes assessed as inhibition of BMV037 probe labeling at 1 to 10 uM incubated for 1 hr by SDS-PAGE analysis; details: dose 1-10 µM
[23] = test system: Plasmodium falciparum; assay: Inhibition of proteasome in Plasmodium falciparum trophozoite stage transfected with GFP-DD assessed as reduction in GFP-DD fusion protein degradation at 0.02 to 0.5 uM incubated for 3 hrs in absence of Shield-1 by Western blot analysis; details: dose 0.02-0.5 µM
Summary of the method: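 GFP-DD reporter parasites were held in Shield-1 for 24 h, washed out, then treated as trophozoites (5% hematocrit, 5% parasitemia) with compound for 3 h at 37°C. […] Representative of four independent experiments.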

[24] = molecular target: T9, Proteasome Macropain subunit MB1 (Homo sapiens) (UniProt P28074); assay: Inhibition of human 20S constitutive proteasome beta 5 subunit assessed as inhibition of BMV037 probe labeling at 1 to 10 uM incubated for 1 hr by SDS-PAGE analysis; details: dose 1-10 µM; summary of the method: as §3
T9 sequence (whole entry): T1 sequence (P28074 whole entry)

[25] = test system: Plasmodium falciparum; assay: Antiplasmodial activity against sorbitol synchronized ring stage bortezomib-resistant Plasmodium falciparum 3D7 clone B1a assessed as reduction in parasitemia incubated for 72 hrs by Syto-61 staining dye based flow cytometry analysis; type: functional; details: read-out: LD50 (the source's name); summary of the method: as §1
[26] = molecular target: T10, Proteasome subunit beta type-9 (Homo sapiens) (UniProt P28065); assay: Inhibition of human 20S immunoproteasome beta 1 subunit assessed as inhibition of BMV037 probe labeling at 1 to 10 uM incubated for 1 hr by SDS-PAGE analysis; details: dose 1-10 µM; summary of the method: as §4
T10 sequence (whole entry): T4 sequence (P28065 whole entry)

Compound: CC(=O)N1CCC[C@H]1C(=O)N[C@@H](C)C(=O)N[C@@H](CC(C)C)B(O)O
- IC50 [1]: 2900 nM
- IC50 [2]: 97 nM
- LC50 [3]: 160 nM
- IC50 [4]: > 10000 nM
- IC50 [5]: 320 nM
- IC50 [6]: 13 nM
- IC50 [7]: 3000 nM
- selectivity ratio [8]: 15
- LC50 [9]: 1800 nM
- IC50 [10]: 63 nM
- IC50 [11]: > 10000 nM
- IC50 [12]: > 10000 nM
- inhibition [13]: inactive
- LC50 [14]: 1500 nM

Compound: CC(C)C[C@H](NC(=O)[C@H](CCc1ccccc1)NC(=O)CN1CCOCC1)C(=O)N[C@@H](Cc1ccccc1)C(=O)N[C@@H](CC(C)C)C(=O)[C@@]1(C)CO1
- inhibition [15]: inactive
- inhibition [16]: Active
- inhibition [17]: Active

Compound: CC(C)C[C@H](NC(=O)[C@H](Cc1ccccc1)NC(=O)c1cnccn1)B(O)O [BORTEZOMIB]
- IC50 [1]: 53 nM
- inhibition [18]: Active
- LC50 [3]: 60 nM
- LC50 [19]: 1100 nM
- inhibition [20]: Active
- IC50 [7]: 320 nM
- inhibition [21]: Active
- LC50 [9]: 180 nM
- inhibition [22]: Active
- inhibition [23]: Active
- inhibition [24]: Active
- IC50 [11]: 1600 nM
- LC50 [25]: 1300 nM
- inhibition [26]: Active
- LC50 [14]: 120 nM
